From ChEMBL document CHEMBL5143669, “Stapled peptides as scaffolds for developing radiotracers for intracellular targets: Preliminary evaluation of a radioiodinated MDM2-binding stapled peptide in the SJSA-1 osteosarcoma model” (Bioorg Med Chem Lett, 2022)

Legend:
[1] = Biodistribution in Small intestine of athymic mouse xenografted with human SJSA-1 cells at 166.5 kBq, iv after 2 hrs by automated gamma counting method; format: ADME, organism-based; conditions: in vivo
Outline: (§1)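 125I-labeled peptide (166.5 kBq in 100 μL) was injected via tail vein into athymic mice bearing flank SJSA-1 xenografts, n = 5 per time point. Tumors, blood and major organs were gamma-counted at 0.5, 2, 6 and 24 h post-injection. Values are %ID/g.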

[2] = Biodistribution in Kidney of athymic mouse xenografted with human SJSA-1 cells at 166.5 kBq, iv after 30 mins by automated gamma counting method; format: ADME, organism-based; conditions: in vivo, 0.5 h; outline: as §1
[3] = Biodistribution in Stomach of athymic mouse xenografted with human SJSA-1 cells at 166.5 kBq, iv after 6 hrs by automated gamma counting method; format: ADME, organism-based; conditions: in vivo
Outline: (§2)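 Athymic mice bearing flank SJSA-1 xenografts received 125I-SIB-labeled peptide (166.5 kBq, 100 μL) by tail vein; groups of five per time point. Tumor, blood and organs were taken at 0.5–24 h and counted by gamma counter; values expressed as %ID/g.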

[4] = Biodistribution in Thyroid of athymic mouse xenografted with human SJSA-1 cells at 166.5 kBq, iv after 24 hrs by automated gamma counting method; format: ADME, organism-based, Thyroid gland; conditions: in vivo; outline: as §2
[5] = Biodistribution in Bone of athymic mouse xenografted with human SJSA-1 cells at 166.5 kBq, iv after 2 hrs by automated gamma counting method; format: ADME, organism-based, Bone element; conditions: in vivo; outline: as §1
[6] = Biodistribution in Muscle of athymic mouse xenografted with human SJSA-1 cells at 166.5 kBq, iv after 2 hrs by automated gamma counting method; format: ADME, organism-based, Muscle tissue; conditions: in vivo; outline: as §1
[7] = Biodistribution in Small intestine of athymic mouse xenografted with human SJSA-1 cells at 166.5 kBq, iv after 24 hrs by automated gamma counting method; format: ADME, organism-based; conditions: in vivo; outline: as §1
[8] = Biodistribution in Kidney of athymic mouse xenografted with human SJSA-1 cells at 166.5 kBq, iv after 2 hrs by automated gamma counting method; format: ADME, organism-based; conditions: in vivo; outline: as §1
[9] = Biodistribution in Brain of athymic mouse xenografted with human SJSA-1 cells at 166.5 kBq, iv after 24 hrs by automated gamma counting method; format: ADME, organism-based; conditions: in vivo; outline: as §1
[10] = Biodistribution in Spleen of athymic mouse xenografted with human SJSA-1 cells at 166.5 kBq, iv after 2 hrs by automated gamma counting method; format: ADME, organism-based; conditions: in vivo; outline: as §1
[11] = Biodistribution in Lung of athymic mouse xenografted with human SJSA-1 cells at 166.5 kBq, iv after 6 hrs by automated gamma counting method; format: ADME, organism-based; conditions: in vivo; outline: as §1
[12] = Biodistribution in Muscle of athymic mouse xenografted with human SJSA-1 cells at 166.5 kBq, iv after 6 hrs by automated gamma counting method; format: ADME, organism-based, Muscle tissue; conditions: in vivo; outline: as §1
[13] = Biodistribution in Liver of athymic mouse xenografted with human SJSA-1 cells at 166.5 kBq, iv after 6 hrs by automated gamma counting method; format: ADME, organism-based; conditions: in vivo; outline: as §1
[14] = Biodistribution in Heart of athymic mouse xenografted with human SJSA-1 cells at 166.5 kBq, iv after 2 hrs by automated gamma counting method; format: ADME, organism-based; conditions: in vivo; outline: as §1
[15] = Biodistribution in Lung of athymic mouse xenografted with human SJSA-1 cells at 166.5 kBq, iv after 24 hrs by automated gamma counting method; format: ADME, organism-based; conditions: in vivo; outline: as §1
[16] = Biodistribution in Thyroid of athymic mouse xenografted with human SJSA-1 cells at 166.5 kBq, iv after 2 hrs by automated gamma counting method; format: ADME, organism-based, Thyroid gland; conditions: in vivo; outline: as §2
[17] = Biodistribution in Spleen of athymic mouse xenografted with human SJSA-1 cells at 166.5 kBq, iv after 6 hrs by automated gamma counting method; format: ADME, organism-based; conditions: in vivo; outline: as §1
[18] = Biodistribution in Bone of athymic mouse xenografted with human SJSA-1 cells at 166.5 kBq, iv after 6 hrs by automated gamma counting method; format: ADME, organism-based, Bone element; conditions: in vivo; outline: as §1
[19] = Biodistribution in Urinary bladder of athymic mouse xenografted with human SJSA-1 cells at 166.5 kBq, iv after 2 hrs by automated gamma counting method; format: ADME, organism-based; conditions: in vivo; outline: as §2
[20] = Biodistribution in Small intestine of athymic mouse xenografted with human SJSA-1 cells at 166.5 kBq, iv after 6 hrs by automated gamma counting method; format: ADME, organism-based; conditions: in vivo; outline: as §1
[21] = Biodistribution in Skin of athymic mouse xenografted with human SJSA-1 cells at 166.5 kBq, iv after 2 hrs by automated gamma counting method; format: ADME, organism-based, Skin of body; conditions: in vivo; outline: as §1
[22] = Biodistribution in Brain of athymic mouse xenografted with human SJSA-1 cells at 166.5 kBq, iv after 2 hrs by automated gamma counting method; format: ADME, organism-based; conditions: in vivo; outline: as §1
[23] = Biodistribution in Liver of athymic mouse xenografted with human SJSA-1 cells at 166.5 kBq, iv after 2 hrs by automated gamma counting method; format: ADME, organism-based; conditions: in vivo; outline: as §1
[24] = Stability in human serum assessed as intact peptide level at 37 degC incubated for 72 hrs by RP-HPLC analysis; format: ADME, cell-free; conditions: read-out: Drug uptake
Outline: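 125I-labeled peptide was incubated in human serum at 37 °C for up to 72 h. Aliquots were run by RP-HPLC (RP-18 column, ethanol/0.05 M sodium acetate pH 5.5 gradient, 1 mL/min), and intact peptide was expressed as percentage of injected activity.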

[25] = Biodistribution in Bone of athymic mouse xenografted with human SJSA-1 cells at 166.5 kBq, iv after 24 hrs by automated gamma counting method; format: ADME, organism-based, Bone element; conditions: in vivo; outline: as §1
[26] = Biodistribution in Lung of athymic mouse xenografted with human SJSA-1 cells at 166.5 kBq, iv after 30 mins by automated gamma counting method; format: ADME, organism-based; conditions: in vivo, 0.5 h; outline: as §1
[27] = Biodistribution in Muscle of athymic mouse xenografted with human SJSA-1 cells at 166.5 kBq, iv after 24 hrs by automated gamma counting method; format: ADME, organism-based, Muscle tissue; conditions: in vivo; outline: as §1
[28] = Biodistribution in Tumor of athymic mouse xenografted with human SJSA-1 cells at 166.5 kBq, iv after 30 mins by automated gamma counting method; format: ADME, organism-based, Neoplasm; conditions: in vivo, 0.5 h; outline: as §2
[29] = Drug uptake in MDM2-amplified human SJSA-1 cells expressing wild type p53 assessed as initially bound radioactivity incubated for 0.5 hrs subsequently re-incubating the cells with fresh medium for up to 2 hrs; format: ADME, cell-based; conditions: sjsa-1, 0.5 h
Outline: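 SJSA-1 cells were loaded with 125I-labeled peptide for 1 h, then reincubated in fresh medium for 0.5–2 h. Cell-retained activity and cumulative release into the supernatant were expressed as percentage of initially bound activity.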

[30] = Biodistribution in Liver of athymic mouse xenografted with human SJSA-1 cells at 166.5 kBq, iv after 24 hrs by automated gamma counting method; format: ADME, organism-based; conditions: in vivo; outline: as §1
[31] = Biodistribution in Stomach of athymic mouse xenografted with human SJSA-1 cells at 166.5 kBq, iv after 2 hrs by automated gamma counting method; format: ADME, organism-based; conditions: in vivo; outline: as §2
[32] = Biodistribution in Skin of athymic mouse xenografted with human SJSA-1 cells at 166.5 kBq, iv after 6 hrs by automated gamma counting method; format: ADME, organism-based, Skin of body; conditions: in vivo; outline: as §1
[33] = Biodistribution in Lung of athymic mouse xenografted with human SJSA-1 cells at 166.5 kBq, iv after 2 hrs by automated gamma counting method; format: ADME, organism-based; conditions: in vivo; outline: as §1
[34] = Biodistribution in Large intestine of athymic mouse xenografted with human SJSA-1 cells at 166.5 kBq, iv after 6 hrs by automated gamma counting method; format: ADME, organism-based; conditions: in vivo; outline: as §1

For `CC(=O)NC(CCCCNC(=O)c1cccc([125I])c1)C(=O)NCCCCCC(=O)N[C@H](C(=O)N[C@@H](CO)C(=O)N[C@@H](Cc1ccccc1)C(=O)N[C@@]1(C)CCCCCC/C=C/CCC[C@@](C)(C(=O)N[C@@H](CCC(=O)O)C(=O)N[C@@H](CC(N)=O)C(=O)N[C@@H](Cc2ccccc2)C(N)=O)NC(=O)[C@H](CC(C)C)NC(=O)[C@H](CC(C)C)NC(=O)[C@H](C)NC(=O)[C@H](Cc2c[nH]c3ccccc23)NC(=O)[C@H](Cc2ccc(O)cc2)NC(=O)[C@H](CCC(=O)O)NC1=O)[C@@H](C)O` (some centres undefined), the Drug uptake [1] was 2.17 % ID/g, the Drug uptake [2] was 3.06 % ID/g and the Drug uptake [3] was 1.9 % ID/g. For the same molecule, the Drug uptake [4] was 0.27 % ID/g, the Drug uptake [5] was 0.33 % ID/g and the Drug uptake [6] was 0.24 % ID/g. For the same molecule, the Drug uptake [7] was 0.86 % ID/g, the Drug uptake [8] was 2.54 % ID/g and the Drug uptake [9] was 0.02 % ID/g. The Drug uptake [10] was 1.8 % ID/g, the Drug uptake [11] was 2.49 % ID/g and the Drug uptake [12] was 0.25 % ID/g. For the same molecule, the Drug uptake [13] was 11.41 % ID/g, the Drug uptake [14] was 2.44 % ID/g and the Drug uptake [15] was 0.33 % ID/g. For the same molecule, the Drug uptake [16] was 1.14 % ID/g, the Drug uptake [17] was 1.99 % ID/g and the Drug uptake [18] was 0.29 % ID/g. The Drug uptake [19] was 0.58 % ID/g, the Drug uptake [20] was 3.84 % ID/g and the Drug uptake [21] was 0.88 % ID/g. It also gave a Drug uptake [22] of 0.25 % ID/g, a Drug uptake [23] of 18.41 % ID/g and a remaining at 72 h [24] of 96%. It also gave a Drug uptake [25] of 0.16 % ID/g, a Drug uptake [26] of 4.27 % ID/g and a Drug uptake [27] of 0.16 % ID/g. For the same molecule, the Drug uptake [28] was 1.8 % ID/g, the Drug uptake [29] was 83.1% and the Drug uptake [30] was 4.72 % ID/g. For the same molecule, the Drug uptake [31] was 0.53 % ID/g, the Drug uptake [32] was 1.22 % ID/g and the Drug uptake [33] was 2.72 % ID/g. The Drug uptake [34] was 4.44 % ID/g.
